According to paper PMC6585461 (Biomaterials, 2019):

Legend:
blood glucose = assay: Hypoglycemic effect of insulin formulations; format: in vivo, BALB/c mice; conditions: fasted mice, s.c., 2 IU/kg
How it was run: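 Healthy BALB/c mice, 6-7 weeks old, were fasted overnight with water only and kept fasted throughout, n=6 per group. They received a subcutaneous injection at an insulin dose of 2 IU/kg, either free insulin or insulin loaded in nanocarriers at a 1/10 insulin:polymer mass ratio. Blood glucose was followed with a glucose meter over 0-6 h. Area above the curve was calculated by the trapezoidal method.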

SKOV-3 cells = assay: Intracellular uptake of RB-BSA by confocal microscopy; format: cell-based; conditions: BSA ~60 μg/mL, 2 h, 37 °C
How it was run: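 SKOV-3 cells in McCoy's 5A with 10% FBS were seeded at 5 × 10⁴ per well and allowed to adhere for 24 h. Lysosomes were labelled with LysoTracker Green DND-26 for 30 min at 37 °C. Rhodamine B-labelled BSA, free or nanocarrier-loaded (final BSA ~60 μg/mL), was added for 2 h. Cells were washed three times with PBS, fixed in 4% paraformaldehyde for 15 min at room temperature, DAPI-stained and imaged by laser scanning confocal microscopy.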

Substance: insulin: insulin (MW: 5807 Da)
- glycemic decrease (blood glucose; 30 min after injection, n=6): 32%
- blood glucose recovery, % of basal level (blood glucose; after 2 h): 80%
- time of maximal blood glucose drop (nadir) (blood glucose; n=6): 1 h

Substance: RB-BSA: Rhodamine B (RB)-labeled BSA, model protein
- cellular uptake of RB-BSA (free or loaded in the nanocarrier) (SKOV-3 cells): minimal
